Test results as given in ChEMBL document CHEMBL5724801, “EUbOPEN Chemogenomics Library - Multiplex” (2024).
Where “and” joins values, the source holds several entries; their conditions need not be identical. Identical values can stand only once.

What was measured:
Type in all cases: toxicity, cell-based
[1] = system: Fibroblast; experiment: Multiplex assay against human fibroblast
How it was run: (§1)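 Values for tubulin, mitochondrial-mass and membrane-permeability phenotypes are per cents of cells with healthy nuclei. These cells were identified by CellPathfinder machine-learning gating of live cells that had been stained at seeding with Hoechst33342, BioTracker Green Microtubule Cytoskeleton Dye, MitoTracker Red and Annexin V Alexa Fluor 680 and imaged on a CQ1 microscope at 37°C and 5% CO2 after compound addition. The gating first set Hoechst high-intensity objects apart from normal cells, then split normal cells into healthy, pyknosed or fragmented nuclei, and pyknosed cells into mitotic or apoptotic.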

[2] = system: HEK-293T; experiment: Multiplex assay against HEK293T; conditions: human; how it was run: as §1
[3] = system: U2OS; experiment: Multiplex assay against U2OS; conditions: human; how it was run: as §1
[4] = 12 h, 1 µM, compound concentration 1 uM
[5] = 12 h, 10 µM, compound concentration 10 uM
[6] = 24 h, 1 µM, compound concentration 1 uM
[7] = 24 h, 10 µM, compound concentration 10 uM
[8] = 48 h, 1 µM, compound concentration 1 uM
[9] = 48 h, 10 µM, compound concentration 10 uM

Cc1cc(O)c(-c2ccc([C@@H](C)CN(C)C)cc2)c2c1[nH]c(=O)c1sccc12
Population Healthy Nuclei (%) [1, 4]: 67% and 56% and 55.08% and 75.51% | Population Hoechst High Intensity Objects (%) [1, 4]: 7% and 2% and 0% | Population Membrane Permeable-Phenotype (%) [1, 4]: 1% and 4% and 5.83% and 9.91% | Population Mitochondria Different-Phenotype (%) [1, 4]: 17% and 12% and 18.45% and 20.72% | Population Mitotic Cells (%) [1, 4]: 72.41% [middle of 4 runs] | Population Normal (%) [1, 4]: 92% and 97% and 100% | Population Pyknosed Nuclei (%) [1, 4]: 20% and 21% and 33.16% and 19.73% | Population Tubulin-Different-Phenotype (%) [1, 4]: 44% and 52% and 26.21% and 40.54% | Total Cell Count [1, 4]: 145 and 115 and 187 and 147 | Population Apoptotic (%) [1, 5]: 69% [middle of 4 runs] | Population Healthy Nuclei (%) [1, 5]: 63% and 55% and 58.38% and 64.17% | Population Hoechst High Intensity Objects (%) [1, 5]: 6% and 5% and 0% | Population Membrane Permeable-Phenotype (%) [1, 5]: 8.7% [middle of 4 runs] | Population Mitochondria Different-Phenotype (%) [1, 5]: 40% [middle of 4 runs] | Population Mitotic Cells (%) [1, 5]: 30% and 75.86% and 55.84% | Population Normal (%) [1, 5]: 93% and 94% and 100% | Population Pyknosed Nuclei (%) [1, 5]: 29.44% [middle of 4 runs] | Population Tubulin-Different-Phenotype (%) [1, 5]: 90% and 80% and 81.74% and 85.06% | Total Cell Count [1, 5]: 146 and 137 and 197 and 240 | Population Healthy Nuclei (%) [1, 6]: 66% and 54% and 64.88% and 75% | Population Hoechst High Intensity Objects (%) [1, 6]: 7% and 9% and 0% | Population Membrane Permeable-Phenotype (%) [1, 6]: 0% and 1% and 5.5% and 9.26% | Population Mitochondria Different-Phenotype (%) [1, 6]: 21.1% [middle of 4 runs] | Population Mitotic Cells (%) [1, 6]: 54% and 47% and 85.37% and 84.62% | Population Normal (%) [1, 6]: 92% and 90% and 100% | Population Pyknosed Nuclei (%) [1, 6]: 21% and 16% and 24.4% and 18.06% | Population Tubulin-Different-Phenotype (%) [1, 6]: 73% and 56% and 47.71% and 50.93% | Total Cell Count [1, 6]: 119 and 111 and 168 and 144 | Population Apoptotic (%) [1, 7]: 57% [middle of 4 runs] | Population Healthy Nuclei (%) [1, 7]: 65% and 51% and 52.84% and 54.55% | Population Hoechst High Intensity Objects (%) [1, 7]: 3% and 8% and 0% | Population Membrane Permeable-Phenotype (%) [1, 7]: 0% and 3% and 6.45% and 8.77% | Population Mitochondria Different-Phenotype (%) [1, 7]: 42% and 34% and 53.76% and 42.11% | Population Mitotic Cells (%) [1, 7]: 43.68% [middle of 4 runs] | Population Normal (%) [1, 7]: 96% and 91% and 100% | Population Pyknosed Nuclei (%) [1, 7]: 34.66% [middle of 4 runs] | Population Tubulin-Different-Phenotype (%) [1, 7]: 87% and 81% and 80.65% and 92.11% | Total Cell Count [1, 7]: 122 and 124 and 176 and 209 | Population Apoptotic (%) [1, 8]: 57% [middle of 4 runs] | Population Healthy Nuclei (%) [1, 8]: 55% and 48% and 49.14% and 75.38% | Population Hoechst High Intensity Objects (%) [1, 8]: 7% and 9% and 0% | Population Mitochondria Different-Phenotype (%) [1, 8]: 20% [middle of 4 runs] | Population Mitotic Cells (%) [1, 8]: 52% [middle of 4 runs] | Population Normal (%) [1, 8]: 92% and 90% and 100% | Population Pyknosed Nuclei (%) [1, 8]: 24% and 20% and 28.57% and 19.23% | Population Tubulin-Different-Phenotype (%) [1, 8]: 70% and 62% and 43.02% and 59.18% | Total Cell Count [1, 8]: 118 and 103 and 175 and 130 | Population Apoptotic (%) [1, 9]: 70% and 71% and 49.33% and 79.12% | Population Healthy Nuclei (%) [1, 9]: 53% and 43% and 45.16% and 48.13% | Population Hoechst High Intensity Objects (%) [1, 9]: 10% and 7% and 0% | Population Membrane Permeable-Phenotype (%) [1, 9]: 0% and 8.33% and 20% | Population Mitochondria Different-Phenotype (%) [1, 9]: 53% and 30% and 44.05% | Population Mitotic Cells (%) [1, 9]: 29% [middle of 4 runs] | Population Normal (%) [1, 9]: 89% and 92% and 100% | Population Tubulin-Different-Phenotype (%) [1, 9]: 89% and 85% and 58.33% and 77.78% | Total Cell Count [1, 9]: 117 and 136 and 186 and 187 | Population Membrane Permeable-Phenotype (%) [2, 4]: 0% and 1% and 7.14% | Population Mitotic Cells (%) [2, 4]: 88.89% [middle of 4 runs] | Population Normal (%) [2, 4]: 72% and 71% and 100% | Population Tubulin-Different-Phenotype (%) [2, 4]: 74% [middle of 4 runs] | Total Cell Count [2, 4]: 209 and 207 and 208 and 140 | Population Fragmented Nuclei (%) [2, 5]: 6% and 7% and 2.23% and 0.71% | Population Membrane Permeable-Phenotype (%) [2, 5]: 0% and 2.04% and 9.09% | Population Mitotic Cells (%) [2, 5]: 62.79% [middle of 4 runs] | Population Normal (%) [2, 5]: 58% and 71% and 100% | Population Pyknosed Nuclei (%) [2, 5]: 75.89% [middle of 4 runs] | Population Tubulin-Different-Phenotype (%) [2, 5]: 60% and 72% and 75.51% and 63.64% | Total Cell Count [2, 5]: 268 and 195 and 224 and 141 | Population Apoptotic (%) [2, 6]: 65% and 68% and 44.06% and 39.32% | Population Fragmented Nuclei (%) [2, 6]: 9% and 2.63% and 2.94% | Population Hoechst High Intensity Objects (%) [2, 6]: 21% and 1.72% and 0% | Population Membrane Permeable-Phenotype (%) [2, 6]: 0% and 6.67% | Population Mitochondria Different-Phenotype (%) [2, 6]: 89% [middle of 4 runs] | Population Mitotic Cells (%) [2, 6]: 34% and 31% and 55.94% and 60.68% | Population Normal (%) [2, 6]: 78% and 98.28% and 100% | Population Tubulin-Different-Phenotype (%) [2, 6]: 67% [middle of 4 runs] | Total Cell Count [2, 6]: 230 and 205 and 232 and 136 | Population Apoptotic (%) [2, 7]: 73% and 85% and 61.29% and 65.71% | Population Fragmented Nuclei (%) [2, 7]: 8% and 7% and 0.96% and 1.33% | Population Membrane Permeable-Phenotype (%) [2, 7]: 1.92% [middle of 4 runs] | Population Mitochondria Different-Phenotype (%) [2, 7]: 92% [middle of 4 runs] | Population Mitotic Cells (%) [2, 7]: 34.29% [middle of 4 runs] | Population Normal (%) [2, 7]: 63% and 74% and 99.52% and 100% | Population Tubulin-Different-Phenotype (%) [2, 7]: 70% and 80% and 96.15% and 62.5% | Total Cell Count [2, 7]: 290 and 203 and 210 and 150 | Population Apoptotic (%) [2, 8]: 86% and 69% and 73.55% and 70.43% | Population Hoechst High Intensity Objects (%) [2, 8]: 24% [middle of 4 runs] | Population Membrane Permeable-Phenotype (%) [2, 8]: 0% | Population Mitochondria Different-Phenotype (%) [2, 8]: 90% and 96% and 92% and 88.89% | Population Mitotic Cells (%) [2, 8]: 29.57% [middle of 4 runs] | Population Normal (%) [2, 8]: 75% and 74% and 99.03% and 100% | Population Tubulin-Different-Phenotype (%) [2, 8]: 76% and 70% and 42.67% and 77.78% | Total Cell Count [2, 8]: 249 and 212 and 206 and 135 | Population Apoptotic (%) [2, 9]: 86% and 87% and 92.81% and 91.73% | Population Fragmented Nuclei (%) [2, 9]: 13% [middle of 4 runs] | Population Membrane Permeable-Phenotype (%) [2, 9]: 1% and 0% and 1.56% | Population Mitochondria Different-Phenotype (%) [2, 9]: 92% and 100% and 87.5% | Population Mitotic Cells (%) [2, 9]: 13% and 12% and 7.19% and 8.27% | Population Normal (%) [2, 9]: 59% and 65% and 99.52% and 100% | Population Tubulin-Different-Phenotype (%) [2, 9]: 54% and 73% and 90.62% and 87.5% | Total Cell Count [2, 9]: 223 [middle of 4 runs] | Population Apoptotic (%) [3, 4]: 70% [middle of 4 runs] | Population Healthy Nuclei (%) [3, 4]: 48% and 63% and 56.09% and 62.5% | Population Hoechst High Intensity Objects (%) [3, 4]: 4% and 2% and 0.32% and 0% | Population Normal (%) [3, 4]: 95% and 97% and 99.68% and 100% | Population Tubulin-Different-Phenotype (%) [3, 4]: 12% and 14% and 4% and 6.67% | Population Apoptotic (%) [3, 5]: 64% and 69% and 40.85% and 42.19% | Population Healthy Nuclei (%) [3, 5]: 50% and 56% and 56.98% and 52.11% | Population Hoechst High Intensity Objects (%) [3, 5]: 4% and 8% and 0% | Population Mitotic Cells (%) [3, 5]: 35% and 30% and 59.15% and 57.81% | Population Normal (%) [3, 5]: 95% and 91% and 100% | Population Pyknosed Nuclei (%) [3, 5]: 41.28% [middle of 4 runs] | Population Tubulin-Different-Phenotype (%) [3, 5]: 72% and 45% and 70.41% and 64.86% | Population Apoptotic (%) [3, 6]: 92% [middle of 4 runs] | Population Healthy Nuclei (%) [3, 6]: 34% [middle of 4 runs] | Population Hoechst High Intensity Objects (%) [3, 6]: 8% and 6% and 0.34% and 0% | Population Normal (%) [3, 6]: 91% and 93% and 99.66% and 100% | Population Tubulin-Different-Phenotype (%) [3, 6]: 19% and 12% and 11.11% and 17.07% | Population Apoptotic (%) [3, 7]: 81% and 82% and 58.37% and 68.63% | Population Healthy Nuclei (%) [3, 7]: 31% [middle of 4 runs] | Population Hoechst High Intensity Objects (%) [3, 7]: 9% [middle of 4 runs] | Population Membrane Permeable-Phenotype (%) [3, 7]: 16% [middle of 4 runs] | Population Mitochondria Different-Phenotype (%) [3, 7]: 70% [middle of 4 runs] | Population Mitotic Cells (%) [3, 7]: 31.37% [middle of 4 runs] | Population Normal (%) [3, 7]: 90% and 87% and 99.35% and 100% | Population Pyknosed Nuclei (%) [3, 7]: 67.86% [middle of 4 runs] | Population Tubulin-Different-Phenotype (%) [3, 7]: 64.47% [middle of 4 runs] | Total Cell Count [3, 7]: 210 [middle of 4 runs] | Population Apoptotic (%) [3, 8]: 96% and 100% and 72.95% and 83.47% | Population Healthy Nuclei (%) [3, 8]: 18% [middle of 4 runs] | Population Normal (%) [3, 8]: 82% and 84% and 99.63% and 98.84% | Population Tubulin-Different-Phenotype (%) [3, 8]: 25% and 50% and 28.57% | Total Cell Count [3, 8]: 250 [middle of 4 runs] | Population Apoptotic (%) [3, 9]: 96% and 100% and 80.93% and 86.67% | Population Healthy Nuclei (%) [3, 9]: 17% and 13% and 14.23% and 9.84% | Population Mitochondria Different-Phenotype (%) [3, 9]: 45% and 50% and 33.33% | Population Mitotic Cells (%) [3, 9]: 13.33% [middle of 4 runs] | Population Normal (%) [3, 9]: 79% and 84% and 98.92% and 99.19% | Population Pyknosed Nuclei (%) [3, 9]: 31% and 78.47% and 86.07% | Population Tubulin-Different-Phenotype (%) [3, 9]: 64% [middle of 4 runs] | Total Cell Count [3, 9]: 220 [middle of 4 runs]
